# Test results from ChEMBL document CHEMBL1177758, “Anti-neuroinflammatory activity of 1,5-benzodiazepine derivatives” (Bioorg Med Chem Lett, 2010).
# The source made the active and inactive calls. The calls are words filed in the database; no cut-off is given here.
# Columns and labels:
# BV-2 [1] = test: Antiinflammatory activity in mouse BV2 cells assessed as inhibition of LPS-induced NO production at 10 uM after 24 hrs by Griess reaction; format: functional; conditions: BV-2, 24 h
# How it was run: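 BV-2 microglial cells were activated with 100 ng/ml LPS for 24 h with compound at 10 µM. Medium nitrite was measured by Griess reaction. The value is mean inhibition of NO production relative to the LPS control, from three experiments.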
# BV-2 [2] = test: Antiinflammatory activity in mouse BV2 cells assessed as inhibition of LPS-induced NO production after 24 hrs by Griess reaction; format: functional, cell-based; conditions: BV-2, 24 h
# How it was run: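 Murine BV-2 microglia stimulated with LPS at 100 ng/ml for 24 h with or without compound. Nitrite, a soluble oxidation product of NO, was measured in the culture medium by Griess reaction.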
# BV-2 [3] = test: Antiinflammatory activity in mouse BV2 cells assessed as inhibition of LPS-induced iNOS protein expression at 10 uM after 6 hrs by Western blotting
# [4] = target: T1, Nitric oxide synthase, inducible (Mus musculus) (UniProt P29477); test: Inhibition of iNOS activity in LPS-stimulated mouse BV2 cells after 12 hrs; format: cell-based; conditions: BV-2
# T1 sequence (whole entry): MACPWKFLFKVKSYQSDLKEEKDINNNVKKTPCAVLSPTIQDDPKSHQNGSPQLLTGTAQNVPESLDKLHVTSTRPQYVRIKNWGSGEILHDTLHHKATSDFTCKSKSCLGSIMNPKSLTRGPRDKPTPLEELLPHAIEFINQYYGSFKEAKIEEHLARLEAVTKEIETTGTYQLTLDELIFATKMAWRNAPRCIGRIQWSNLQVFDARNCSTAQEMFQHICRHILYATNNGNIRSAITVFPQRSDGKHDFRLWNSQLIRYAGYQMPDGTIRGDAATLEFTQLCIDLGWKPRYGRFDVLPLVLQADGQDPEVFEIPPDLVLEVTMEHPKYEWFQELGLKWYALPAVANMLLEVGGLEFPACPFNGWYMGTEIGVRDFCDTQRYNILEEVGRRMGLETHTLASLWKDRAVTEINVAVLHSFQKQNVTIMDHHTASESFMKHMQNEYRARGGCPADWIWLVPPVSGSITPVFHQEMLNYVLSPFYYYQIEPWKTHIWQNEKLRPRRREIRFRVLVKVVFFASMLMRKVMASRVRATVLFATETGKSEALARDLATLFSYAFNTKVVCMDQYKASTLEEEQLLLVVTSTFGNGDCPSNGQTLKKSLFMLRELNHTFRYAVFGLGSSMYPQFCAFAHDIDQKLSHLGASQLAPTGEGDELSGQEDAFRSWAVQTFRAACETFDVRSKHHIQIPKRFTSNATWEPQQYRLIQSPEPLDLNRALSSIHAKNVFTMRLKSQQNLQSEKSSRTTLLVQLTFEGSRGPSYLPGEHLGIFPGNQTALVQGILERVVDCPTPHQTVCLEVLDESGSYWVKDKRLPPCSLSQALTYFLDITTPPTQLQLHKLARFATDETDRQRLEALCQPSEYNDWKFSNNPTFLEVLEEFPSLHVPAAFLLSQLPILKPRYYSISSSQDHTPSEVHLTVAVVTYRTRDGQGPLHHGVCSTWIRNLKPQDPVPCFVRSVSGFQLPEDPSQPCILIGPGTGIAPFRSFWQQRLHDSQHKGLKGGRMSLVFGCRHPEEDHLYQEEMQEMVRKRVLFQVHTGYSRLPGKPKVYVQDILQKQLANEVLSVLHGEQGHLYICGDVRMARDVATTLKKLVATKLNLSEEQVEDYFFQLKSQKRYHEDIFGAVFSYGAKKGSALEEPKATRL
# How it was run: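 Intact-cell iNOS activity assay. BV-2 cells (4 × 10⁶) were pre-induced with LPS at 100 ng/ml for 12 h, washed twice with PBS, then replated at 2 × 10⁶ cells/well. They were incubated with various compound concentrations for a further 12 h. Supernatant NO was read by Griess reaction.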
# [5] = Cytotoxicity against mouse BV2 cells; format: cell-based, BV-2; conditions: read-out: INH
# How it was run: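 Viability of murine BV-2 microglia, stimulated with LPS at 100 ng/ml for 24 h with or without compound, was measured by MTT assay.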
IC50 (BV-2 [2]) [µM],inhibition [4],Structure (SMILES),inhibition at 10 µM (BV-2 [1]) [%],inhibition (BV-2 [3]),cytotoxicity [5] [%]
14.3,–,CC1=Nc2ccccc2NC(C)(C)C1,28.6,–,–
23.2,–,CC1(c2cccc(Cl)c2)CC(c2cccc(Cl)c2)=Nc2ccccc2N1 (configuration not stated),21.2,–,–
14,–,Cc1ccc(C2=Nc3ccccc3NC(C)(c3ccc(C)cc3)C2)cc1 (configuration not stated),34.6,–,–
23.2,–,CC1(c2ccccc2[N+](=O)[O-])CC(c2ccccc2[N+](=O)[O-])=Nc2ccccc2N1 (configuration not stated),24.9,–,–
7,Active,CC1(c2cccs2)CC(c2cccs2)=Nc2ccccc2N1 (configuration not stated),70.3,inactive,–
15.2,–,CCC1=Nc2ccccc2NC(C)(CC)C1 (configuration not stated),27.4,–,–
16.6,–,CC(C)C1=Nc2ccccc2NC(C)(C(C)C)C1 (configuration not stated),26.3,–,–
9.4,–,CC1(c2ccccc2)CC(c2ccccc2)=Nc2ccccc2N1 (configuration not stated),59.8,–,–
35.2,–,CC1(c2ccsc2)CC(c2ccsc2)=Nc2ccccc2N1 (configuration not stated),13.2,–,–
–,–,CC1(c2ccc(Cl)cc2)CC(c2ccc(Cl)cc2)=Nc2ccccc2N1 (configuration not stated),28.2,–,28.2
